Active and inactive are the calls of the source. The rule behind the calls is not given here.

By IC50 is commonly meant the concentration that gives 50% inhibition. A lower IC50 goes with inhibition by little substance. A word on the Cmax: it is the peak of the concentration-time curve. Usually half-life stands for how long it takes for the measured level to halve. The low end stands for rapid decline, the high end for slow decline. By bioavailability is commonly meant dose-corrected exposure relative to a reference, in per cent. A higher bioavailability goes with good availability. For orientation: inhibition means the drop in the measured response relative to a control, in per cent. A low value points to a response near the control. As usually defined, the inhibition in vivo is the change of the read-out against control, counted positive when it falls. Read a high inhibition in vivo as strong suppression.

Data set [1] has as its target T1, Prolyl endopeptidase FAP (Homo sapiens, UniProt Q12884).
T1 sequence (Q12884 whole entry): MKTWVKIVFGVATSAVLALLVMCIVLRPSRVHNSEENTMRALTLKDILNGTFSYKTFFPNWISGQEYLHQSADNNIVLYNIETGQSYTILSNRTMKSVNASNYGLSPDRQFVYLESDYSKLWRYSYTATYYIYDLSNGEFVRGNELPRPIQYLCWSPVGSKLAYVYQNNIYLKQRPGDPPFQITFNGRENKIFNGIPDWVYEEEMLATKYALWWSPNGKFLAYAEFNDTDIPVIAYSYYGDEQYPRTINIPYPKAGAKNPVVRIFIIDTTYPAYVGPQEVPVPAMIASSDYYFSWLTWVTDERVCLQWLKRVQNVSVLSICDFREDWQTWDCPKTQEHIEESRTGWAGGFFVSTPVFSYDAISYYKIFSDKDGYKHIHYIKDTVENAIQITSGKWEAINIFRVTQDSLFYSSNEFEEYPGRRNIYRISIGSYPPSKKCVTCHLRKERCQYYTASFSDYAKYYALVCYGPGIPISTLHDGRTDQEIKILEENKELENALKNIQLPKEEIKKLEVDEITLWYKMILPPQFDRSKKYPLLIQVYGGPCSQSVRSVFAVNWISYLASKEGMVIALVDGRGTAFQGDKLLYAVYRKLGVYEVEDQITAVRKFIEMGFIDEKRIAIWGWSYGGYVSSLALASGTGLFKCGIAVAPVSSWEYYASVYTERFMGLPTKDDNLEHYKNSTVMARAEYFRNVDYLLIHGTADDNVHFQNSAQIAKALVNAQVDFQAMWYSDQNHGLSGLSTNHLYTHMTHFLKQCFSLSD
In words: Inhibition of human FAP.

Data set [2] deals with Dipeptidyl peptidase 2 (Homo sapiens, UniProt Q9UHL4). In words: Inhibition of human DPP2.
The subject of data set [3] is Rattus norvegicus. In words: (§1) Oral bioavailability in rat at 10 mg/kg, po. In kind it is ADME, organism-based. Conditions: in vivo. The method in brief: (§2)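 Rat pharmacokinetics after dosing at 5 mg/kg iv and 10 mg/kg po. Parameters derived: plasma clearance, oral Cmax, oral half-life, dose-normalised oral AUC and oral bioavailability (F).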
A short description of data set [4]: Cmax in rat at 10 mg/kg, po. In kind it is ADME, organism-based. Also noted: dose 10 mg/kg, route oral. The settings on record: in vivo. The method, boiled down:
as §2

Data set [5] in a line: Plasma clearance in rat at 5 mg/kg, iv or 10 mg/kg, po. It is filed as ADME, organism-based. The method in brief:
as §2

Data set [6] deals with T2, Dipeptidyl peptidase 8 (Homo sapiens, UniProt Q6V1X1). In words: Inhibition of human DPP8.
Target sequence in this assay (Q6V1X1 whole entry): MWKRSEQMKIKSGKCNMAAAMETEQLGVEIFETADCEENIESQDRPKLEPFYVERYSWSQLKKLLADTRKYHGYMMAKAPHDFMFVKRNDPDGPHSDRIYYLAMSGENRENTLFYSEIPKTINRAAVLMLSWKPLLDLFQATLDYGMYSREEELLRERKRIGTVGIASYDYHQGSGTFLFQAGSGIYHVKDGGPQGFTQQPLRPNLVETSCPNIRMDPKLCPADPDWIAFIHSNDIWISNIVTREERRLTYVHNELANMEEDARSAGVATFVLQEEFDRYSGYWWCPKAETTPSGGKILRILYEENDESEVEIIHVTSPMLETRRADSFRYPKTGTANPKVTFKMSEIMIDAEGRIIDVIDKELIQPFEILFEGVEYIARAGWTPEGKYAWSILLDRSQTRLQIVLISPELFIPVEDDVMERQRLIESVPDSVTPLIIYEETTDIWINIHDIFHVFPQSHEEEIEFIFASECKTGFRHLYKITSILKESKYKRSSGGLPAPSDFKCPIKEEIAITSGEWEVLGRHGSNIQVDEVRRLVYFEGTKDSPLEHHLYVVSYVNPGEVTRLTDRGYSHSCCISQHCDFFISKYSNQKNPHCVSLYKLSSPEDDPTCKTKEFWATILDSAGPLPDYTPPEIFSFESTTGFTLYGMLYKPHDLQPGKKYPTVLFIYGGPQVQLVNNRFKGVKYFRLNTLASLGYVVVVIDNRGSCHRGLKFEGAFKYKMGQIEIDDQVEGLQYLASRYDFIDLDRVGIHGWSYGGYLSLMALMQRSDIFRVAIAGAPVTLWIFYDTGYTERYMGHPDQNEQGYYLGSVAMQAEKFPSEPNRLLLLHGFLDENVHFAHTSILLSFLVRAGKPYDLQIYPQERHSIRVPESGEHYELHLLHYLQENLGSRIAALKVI
A short description of data set [7]: Half life in rat at 10 mg/kg, po. In kind it is ADME, organism-based. On the set-up: dose 10 mg/kg, route oral. Conditions: in vivo. The method, boiled down:
as §2

Data set [8] is described as follows: Plasma clearance in rat at 5 mg/kg, iv or 25 mg/kg, po. In kind it is ADME, organism-based. The method in brief: (§3)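 Rat pharmacokinetics after dosing at 5 mg/kg iv and 25 mg/kg po. Parameters derived: plasma clearance, oral Cmax, oral half-life, dose-normalised oral AUC and oral bioavailability (F).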
Data set [9] can be described thus: Oral bioavailability in rat at 25 mg/kg, po. It is filed as ADME, organism-based. Conditions: in vivo. The method, boiled down: as §3
For data set [10], the target named is hERG (KCNH2) (Homo sapiens, UniProt Q12809). In words: Inhibition of human ERG at 10 uM. The method, boiled down: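 hERG binding; percent inhibition at a test concentration of 10 µM.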
A short description of data set [11]: Cmax in rat at 25 mg/kg, po. The settings on record: in vivo. Also noted: dose 25 mg/kg, route oral. It is filed as ADME, organism-based. The method in brief: as §3
Data set [12] is described as follows: Half life in rat at 25 mg/kg, po. Also noted: dose 25 mg/kg, route oral. In kind it is ADME, organism-based. Conditions: in vivo. The method, boiled down: as §3
The target in data set [13] is T2, Dipeptidyl peptidase 8. In words: Inhibition of human DPP8 at 20 uM.
Target sequence in this assay (Q6V1X1 whole entry, looked up): as the sequence (Q6V1X1 whole entry) above
The test system of data set [14] is Rattus norvegicus. In words: Inhibition of DPP4 in Wistar rat plasma at 10 mg/kg, po within 30 mins. It is filed as functional. The settings on record: 0.5 h. The method in brief:
(§4)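 Adult male Wistar rats (n = 4–6/group) given a single oral gavage of 10 mg/kg in 0.5% methyl cellulose. Tail-vein blood (25–50 µl) taken at timed points and plasma kept frozen. Plasma (10 µl) mixed with 150 µM Gly-Pro-AMC in 25 mM Tris-HCl pH 7.4, 140 mM NaCl, 10 mM KCl, 0.1% BSA. Fluorescence read at ex 390/em 460 nm. Activity in U/mL; mean ± SEM.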

In data set [15] the test system is Rattus norvegicus. In words: Inhibition of DPP4 in Wistar rat plasma at 10 mg/kg, po after 8 hrs. It is filed as functional. The method, boiled down: as §4
Data set [16] has as its system Mus musculus. In words: Reduction in glucose excursion in C57BL/6J lean mouse at 3 mg/kg, po pretreated 30 mins before glucose challenge measured after 120 mins by oral glucose tolerance test relative to control. On the set-up: dose 3 mg/kg. It is filed as functional, organism-based. The method, boiled down:
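Fasted overnight: adult male C57BL/6 mice (20–25 g, 6–8 weeks old, n = 6/group), grouped by tail-vein glucometer reading. Oral gavage of test agent in distilled water at −30 min (1, 3 or 10 mg/kg), then 3 g/kg oral glucose (400 mg/mL) at 0 min.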

Data set [17] has as its system Rattus norvegicus. In words: Inhibition of DPP4 in Wistar rat plasma at 10 mg/kg, po after 24 hrs. It is filed as functional, organism-based. On the set-up: dose 10 mg/kg. The method in brief:
as §4

Data set [18] is described as follows: as §1. In kind it is ADME, organism-based. The settings on record: in vivo. The method, boiled down: as §2

hERG (KCNH2), sequence (Q12809 whole entry): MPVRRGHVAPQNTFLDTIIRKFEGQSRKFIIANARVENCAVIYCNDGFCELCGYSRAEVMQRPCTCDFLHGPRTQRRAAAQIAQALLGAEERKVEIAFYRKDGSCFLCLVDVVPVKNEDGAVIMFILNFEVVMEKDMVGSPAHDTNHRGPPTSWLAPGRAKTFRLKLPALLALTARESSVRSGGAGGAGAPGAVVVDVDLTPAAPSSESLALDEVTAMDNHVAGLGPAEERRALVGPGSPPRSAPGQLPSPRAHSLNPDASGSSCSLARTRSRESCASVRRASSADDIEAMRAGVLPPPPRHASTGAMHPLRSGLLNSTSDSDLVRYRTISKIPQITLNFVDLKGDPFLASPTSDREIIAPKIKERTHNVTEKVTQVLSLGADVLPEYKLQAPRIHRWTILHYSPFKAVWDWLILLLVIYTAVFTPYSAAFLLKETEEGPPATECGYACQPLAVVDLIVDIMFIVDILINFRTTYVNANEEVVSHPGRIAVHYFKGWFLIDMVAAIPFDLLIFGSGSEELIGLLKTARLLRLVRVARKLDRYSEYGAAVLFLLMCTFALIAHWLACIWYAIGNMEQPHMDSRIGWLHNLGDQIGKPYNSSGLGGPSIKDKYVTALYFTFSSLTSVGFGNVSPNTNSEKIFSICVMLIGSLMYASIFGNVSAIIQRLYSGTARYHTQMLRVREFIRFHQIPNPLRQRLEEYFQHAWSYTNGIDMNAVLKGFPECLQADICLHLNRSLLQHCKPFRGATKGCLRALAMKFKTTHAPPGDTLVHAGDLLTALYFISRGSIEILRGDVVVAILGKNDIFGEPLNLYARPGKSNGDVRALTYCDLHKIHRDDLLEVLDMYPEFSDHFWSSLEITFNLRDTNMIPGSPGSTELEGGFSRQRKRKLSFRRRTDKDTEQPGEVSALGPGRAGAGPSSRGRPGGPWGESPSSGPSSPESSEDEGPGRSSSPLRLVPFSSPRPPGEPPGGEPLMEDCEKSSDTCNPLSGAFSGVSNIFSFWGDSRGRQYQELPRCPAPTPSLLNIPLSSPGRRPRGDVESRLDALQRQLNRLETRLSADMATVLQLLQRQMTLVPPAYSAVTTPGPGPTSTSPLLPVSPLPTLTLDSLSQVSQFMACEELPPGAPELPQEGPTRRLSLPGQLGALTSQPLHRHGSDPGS

For the compound `COc1cccc([C@H]2C[C@@H]2NC(=O)CC(C)(C)NCC(=O)N2C[C@@H](F)C[C@H]2C#N)c1`, the IC50 in data set [1], in data set [2] and in data set [6] was greater than 20 µM each time. This compound had a F in [3] of 194%. The Cmax in data set [4] is 898 ng/mL. In data set [5], the clearance stood at 124 mL/min/kg. In data set [7], the half-life was 6.8 h.

For `CC(C)(CC(=O)N[C@H]1C[C@@H]1c1ccc(F)cc1F)NCC(=O)N1CCC[C@H]1C#N`, the IC50 in [1], in [2] and in data set [6] was greater than 20 µM each time.

As to `CC(C)(CC(=O)N[C@H]1C[C@@H]1c1cc(F)cc(F)c1)NCC(=O)N1CCC[C@H]1C#N`, the IC50 in data set [1], in data set [2] and in [6] was greater than 20 µM in each case.

Regarding `CC(C)(CC(=O)N[C@H]1C[C@@H]1c1cccc(Cl)c1)NCC(=O)N1CC(F)(F)C[C@H]1C#N`, the IC50 in [2] turned out to be 0.59 µM. The clearance in data set [8] worked out at 189 mL/min/kg. This compound came in with a bioavailability in data set [9] of 53%. The inhibition at 10 µM in data set [10] turned out to be 15%. In [11], this compound had a Cmax of 454 ng/mL. The compound also gave a half-life in data set [12] of 3.2 h.

On to `Cc1ncsc1[C@H]1C[C@@H]1NC(=O)CC(C)(C)NCC(=O)N1C[C@@H](F)C[C@H]1C#N`, for which the half-inhibitory concentration (IC50) in data set [1], in data set [2] and in data set [6] was greater than 20 µM throughout. For the same compound, in data set [13], the inhibition turned out to be 23%. The inhibition in vivo at 10 mg/kg in data set [14] turned out to be 60%; in data set [15], 30%.

On to `CC(C)(CC(=O)N[C@H]1C[C@@H]1c1cccc(Cl)c1)NCC(=O)N1CCC[C@H]1C#N` (stereo in doubt; 18k), for which the IC50 in [1], in data set [2] and in data set [6] was greater than 20 µM each time.

Take `CC(C)(CC(=O)N[C@H]1C[C@@H]1c1cccc(OC(F)(F)F)c1)NCC(=O)N1CCC[C@H]1C#N`: the IC50 in [1], in data set [2] and in data set [6] was greater than 20 µM each time.

Take `COc1ccc([C@H]2C[C@@H]2NC(=O)CC(C)(C)NCC(=O)N2C[C@@H](F)C[C@H]2C#N)cc1`: the IC50 in data set [1], in [2] and in data set [6] was greater than 20 µM each time. In addition, the clearance in [8] is 20 mL/min/kg. The bioavailability in [9] is 28%. Also, in [11], the highest level (Cmax) was 347 ng/mL. In [12], this compound had a half-life of 5.3 h.

With `CC(C)(CC(=O)N[C@H]1C[C@@H]1c1cccnc1)NCC(=O)N1C[C@@H](F)C[C@H]1C#N`, the IC50 in [1], in [2] and in [6] was greater than 20 µM each time. This compound also showed an inhibition in data set [13] of 17%.

On to `CC(C)(CC(=O)N[C@H]1C[C@@H]1c1ccccc1)NCC(=O)N1CCC[C@H]1C#N`, for which the IC50 is greater than 20 µM in [1], 16 µM in [2] and greater than 20 µM in data set [6].

Turning to `CC(C)(CC(=O)N[C@@H]1C[C@H]1c1cccc(Cl)c1)NCC(=O)N1CCC[C@H]1C#N`, the IC50 was greater than 20 µM in data set [1], 17 µM in data set [2] and greater than 20 µM in [6].

Turning to `CC(C)(CC(=O)N[C@@H]1C[C@H]1c1cccc(Cl)c1)NCC(=O)N1C[C@@H](F)C[C@H]1C#N`, the IC50 in [1] is greater than 20 µM; in [2] it was 5.2 µM.

For the compound `CC(C)(CC(=O)N[C@H]1C[C@@H]1c1cccc(Cl)c1)NCC(=O)N1CCC[C@H]1C#N` (stereo in doubt; 22), the IC50 in data set [1], in data set [2] and in data set [6] was greater than 20 µM in each case.

Regarding `N[C@@H](CC(=O)N1CCn2c(nnc2C(F)(F)F)C1)Cc1cc(F)c(F)cc1F`, the result in [16] was Active. For the same compound, the outcome in [17] was inactive.

For the compound `CC(C)(CC(=O)N[C@H]1C[C@@H]1c1cccc(F)c1)NCC(=O)N1C[C@@H](F)C[C@H]1C#N`, the IC50 in data set [1] and in [2] was greater than 20 µM in each case. This compound registered a bioavailability in data set [18] of 29%. This compound showed a Cmax in data set [4] of 175 ng/mL. In data set [5], this compound showed a clearance of 55 mL/min/kg. Besides, in data set [7], the half-life was 1.2 h.

For `CC(C)(CC(=O)N[C@H]1C[C@@H]1c1ccc(F)c(F)c1)NCC(=O)N1CCC[C@H]1C#N`, the IC50 in [1], in [2] and in [6] was greater than 20 µM in each case.

With `CC(C)(CC(=O)N[C@H]1C[C@@H]1c1ccc(C(F)(F)F)cc1)NCC(=O)N1CCC[C@H]1C#N`, the IC50 in data set [1], in data set [2] and in [6] was greater than 20 µM each time.

On to `CC(C)(CC(=O)N[C@H]1C[C@@H]1c1cccc(C(F)(F)F)c1)NCC(=O)N1CCC[C@H]1C#N`, for which the IC50 in [1], in [2] and in data set [6] was greater than 20 µM in each case.

Consider `CC(C)(CC(=O)N[C@H]1C[C@@H]1c1ccc(F)cc1)NCC(=O)N1CCC[C@H]1C#N`, for which the IC50 in data set [1], in [2] and in data set [6] was greater than 20 µM in each case.

As for `CC(C)(CC(=O)N[C@H]1C[C@@H]1c1cccc(OC(F)(F)F)c1)NCC(=O)N1C[C@@H](F)C[C@H]1C#N`, the IC50 in data set [1], in data set [2] and in data set [6] was greater than 20 µM each time.

As for `CC(C)(CC(=O)N[C@H]1C[C@@H]1c1ccc(Cl)cc1)NCC(=O)N1CCC[C@H]1C#N`, the IC50 in data set [1], in data set [2] and in [6] was greater than 20 µM in each case.

As for `CC(C)(CC(=O)N[C@H]1C[C@@H]1c1ccccc1)NCC(=O)N1C[C@@H](F)C[C@H]1C#N`, the IC50 in data set [1], in data set [2] and in data set [6] was greater than 20 µM throughout.

Take `CC(C)(CC(=O)N[C@H]1C[C@@H]1c1cccc(F)c1)NCC(=O)N1CCC[C@H]1C#N`: the IC50 in [1], in data set [2] and in data set [6] was greater than 20 µM in each case.

For `CCOc1cccc([C@H]2C[C@@H]2NC(=O)CC(C)(C)NCC(=O)N2C[C@@H](F)C[C@H]2C#N)c1`, the half-maximal inhibitory concentration (IC50) in [2] and in data set [6] was greater than 20 µM each time.

`CC(C)(CC(=O)N[C@H]1C[C@@H]1c1ccc(Cl)c(Cl)c1)NCC(=O)N1CCC[C@H]1C#N`: the IC50 in [1], in [2] and in data set [6] was greater than 20 µM each time.

Turning to `COc1ccc([C@H]2C[C@@H]2NC(=O)CC(C)(C)NCC(=O)N2CCC[C@H]2C#N)cc1OC`, the IC50 in data set [1], in data set [2] and in [6] was greater than 20 µM in each case.

(Values after ChEMBL document CHEMBL1152812, “Novel trans-2-aryl-cyclopropylamine analogues as potent and selective dipeptidyl peptidase IV inhibitors” (Bioorg Med Chem, 2009).)
